Reference: ChEMBL document CHEMBL1811802, “Synthesis and significant cytostatic activity of 7-hetaryl-7-deazaadenosines” (J Med Chem, 2011)
Each block holds one compound with its values, some of them ahead of it.

Legend:
[1] = Cytotoxicity against human HeLaS3 cells after 3 days by XTT assay; assay type: functional, cell-based; details: HeLa S3, 72 h
Method in brief: (§1)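 Suspension-grown cell lines, 3-day compound incubation; viability read by XTT metabolic assay; IC50 averaged from four independent experiments.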

MT4 = test: Cytostatic activity against human MT4 cells after 5 days by SRB assay; assay type: functional; details: MT4, 120 h
A549 = test: Cytostatic activity against human A549 cells after 5 days by SRB assay; assay type: functional; details: A549, 120 h
Method in brief: (§2)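 Cells seeded per line density, overnight at 37 °C; day-zero plate TCA-fixed. 5-fold serial dilutions added, 5-day incubation; TCA fixation, 0.057% SRB in 1% acetic acid 30 min, dye dissolved in 10 mM Tris pH 10.5, A500. Growth relative to day-zero and untreated; GIC50 from sigmoidal dose–response fit; mean of two independent experiments.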

Adenosine kinase = Adenosine kinase (Homo sapiens, UniProt P55263); test: Inhibition of human ADK using [3H]-adenosine by scintillation counting
Adenosine kinase, sequence (P55263 whole entry): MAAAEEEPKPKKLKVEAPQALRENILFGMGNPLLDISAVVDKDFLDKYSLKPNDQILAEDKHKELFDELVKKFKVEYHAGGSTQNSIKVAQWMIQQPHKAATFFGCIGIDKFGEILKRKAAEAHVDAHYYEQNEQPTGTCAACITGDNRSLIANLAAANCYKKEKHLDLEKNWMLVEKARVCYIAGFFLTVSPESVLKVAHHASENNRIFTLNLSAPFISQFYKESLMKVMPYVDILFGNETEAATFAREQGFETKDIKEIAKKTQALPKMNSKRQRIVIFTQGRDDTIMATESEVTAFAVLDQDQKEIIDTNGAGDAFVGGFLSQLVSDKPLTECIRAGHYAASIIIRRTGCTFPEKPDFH

DU-145 [2] = test: Cytostatic activity against human DU145 cells after 5 days by SRB assay; assay type: functional; details: DU-145, 120 h; method in brief: as §2
CCRF-CEM = test: Cytotoxicity against human CCRF-CEM cells after 3 days by XTT assay; assay type: functional, cell-based; details: 72 h; method in brief: as §1
HCT-15 = test: Cytostatic activity against human HCT15 cells after 5 days by SRB assay; assay type: functional; details: HCT-15, 120 h; method in brief: as §2
HCT-116 [3] = test: Cytostatic activity against human HCT116 cells after 5 days by SRB assay; assay type: functional; details: HCT-116, 120 h; method in brief: as §2
DU-145 [4] = test: Metabolic stability in human DU145 cells assessed as sodium ((2R,3S,4R,5R)-5-(4-amino-7H-pyrrolo[2,3-d]pyrimidin-7-yl)-3,4-dihydroxytetrahydrofuran-2-yl)methyl hydrogentriphosphate-NTP formation per million of cells at 10 uM after 6 hrs by LC/MS/MS analysis; assay type: ADME, cell-based; details: du-145, 6 h
Method in brief: (§3)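 Du145 seeded at 60% confluence in MEM/10% FBS; next day exposed to 10 μM compound for 6 or 24 h. Cells trypsinized, extracted in 70% MeOH, dried, resuspended in 1 mM ammonium phosphate pH 8.5. Nucleoside, NMP and NTP quantified by ion-pairing (dimethylhexylamine) LC/MS/MS against untreated-cell-extract standard curves; pmol per million cells.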

DU-145 [5] = test: Metabolic stability in human DU145 cells assessed as sodium ((2R,3S,4R,5R)-5-(4-amino-7H-pyrrolo[2,3-d]pyrimidin-7-yl)-3,4-dihydroxytetrahydrofuran-2-yl)methyl hydrogenphosphate-NMP formation per million of cells at 10 uM after 6 hrs by LC/MS/MS analysis; assay type: ADME, cell-based; details: du-145, 6 h; method in brief: as §3
[6] = Cytostatic activity against human Hs578 cells after 5 days by SRB assay; assay type: functional; details: Hs578, 120 h; method in brief: as §2
DU-145 [7] = test: Metabolic stability in human DU145 cells assessed as nucleoside formation per million of cells at 10 uM after 24 hrs by LC/MS/MS analysis; assay type: ADME, cell-based; details: du-145, 24 h; method in brief: as §3
DU-145 [8] = test: Metabolic stability in human DU145 cells assessed as nucleoside formation per million of cells at 10 uM after 6 hrs by LC/MS/MS analysis; assay type: ADME, cell-based; details: du-145, 6 h; method in brief: as §3
HL-60 = test: Cytotoxicity against human HL60 cells after 3 days by XTT assay; assay type: functional, cell-based; details: HL-60, 72 h; method in brief: as §1
PC-3 [9] = test: Cytostatic activity against human PC3 cells after 5 days by SRB assay; assay type: functional; details: PC-3, 120 h; method in brief: as §2
DU-145 [10] = test: Metabolic stability in human DU145 cells assessed as sodium ((2R,3S,4R,5R)-5-(4-amino-7H-pyrrolo[2,3-d]pyrimidin-7-yl)-3,4-dihydroxytetrahydrofuran-2-yl)methyl hydrogenphosphate-NMP formation per million of cells at 10 uM after 24 hrs by LC/MS/MS analysis; assay type: ADME, cell-based; details: du-145, 24 h; method in brief: as §3
NCI-H23 = test: Cytostatic activity against human NCI-H23 cells after 5 days by SRB assay; assay type: functional; details: NCI-H23, 120 h; method in brief: as §2
DU-145 [11] = test: Metabolic stability in human DU145 cells assessed as sodium ((2R,3S,4R,5R)-5-(4-amino-7H-pyrrolo[2,3-d]pyrimidin-7-yl)-3,4-dihydroxytetrahydrofuran-2-yl)methyl hydrogentriphosphate-NTP formation per million of cells at 10 uM after 24 hrs by LC/MS/MS analysis; assay type: ADME, cell-based; details: du-145, 24 h; method in brief: as §3
BT-549 [12] = test: Cytostatic activity against human BT549 cells after 5 days by SRB assay; assay type: functional; details: BT-549, 120 h; method in brief: as §2
SK-OV-3 = test: Cytotoxicity against human SKOV3 cells after 3 days by MTT assay; assay type: functional, cell-based; details: SK-OV-3, 72 h
[13] = Cytotoxicity against human CEM-DNR-bulk cells after 3 days by MTT assay; assay type: functional, cell-based; details: 72 h
SK-MEL-2 = test: Cytotoxicity against human SK-MEL-2 cells after 3 days by MTT assay; assay type: functional, cell-based; details: SK-MEL-2, 72 h
[14] = Cytotoxicity against mouse P388D1 cells after 3 days by MTT assay; assay type: functional, cell-based; details: P388D1, 72 h
C6 = test: Cytotoxicity against rat C6 cells after 3 days by MTT assay; assay type: functional, cell-based; details: C6, 72 h
CT26 = test: Cytotoxicity against mouse CT26 cells after 3 days by MTT assay; assay type: functional, cell-based; details: CT26, 72 h
K562 [15] = test: Cytotoxicity against human K562 cells after 3 days by MTT assay; assay type: functional, cell-based; details: K562, 72 h
[16] = Cytotoxicity against human U87MG cells after 3 days by MTT assay; assay type: functional, cell-based, U-87MG ATCC; details: U-87 MG, 72 h
BV-173 = test: Cytotoxicity against human BV173 cells after 3 days by MTT assay; assay type: functional, cell-based; details: BV-173, 72 h
HPAC = test: Cytotoxicity against human HPAC cells after 3 days by MTT assay; assay type: functional, cell-based; details: 72 h
K562 [17] = test: Cytotoxicity against human paclitaxel resistant K562 cells after 3 days by MTT assay; assay type: functional, cell-based; details: K562, 72 h
HT-29 = test: Cytotoxicity against human HT-29 cells after 3 days by MTT assay; assay type: functional, cell-based; details: HT-29, 72 h
LNCaP = test: Cytotoxicity against human LNCAP cells after 3 days by MTT assay; assay type: functional, cell-based; details: 72 h
HeLa = test: Cytotoxicity against human HeLa cells after 3 days by MTT assay; assay type: functional, cell-based; details: 72 h
PC-3 [18] = test: Cytotoxicity against human PC3 cells after 3 days by MTT assay; assay type: functional, cell-based; details: PC-3, 72 h
BJ = test: Cytotoxicity against human BJ cells after 3 days by MTT assay; assay type: cell-based; details: 72 h
HCT-116 [19] = test: Cytotoxicity against human HCT116 cells after 3 days by MTT assay; assay type: functional, cell-based; details: HCT-116, 72 h
MAT-Ly-Lu = test: Cytotoxicity against rat MAT-LyLu cells after 3 days by MTT assay; assay type: functional, cell-based; details: 72 h
L1210 = test: Cytotoxicity against mouse L1210 cells after 3 days by MTT assay; assay type: functional, cell-based; details: L1210, 72 h
[20] = Cytotoxicity against human NCI-H146 cells after 3 days by MTT assay; assay type: functional, cell-based; details: NCI-H146, 72 h
MCF7 = test: Cytotoxicity against human MCF7 cells after 3 days by MTT assay; assay type: functional, cell-based; details: MCF7, 72 h
SK-N-AS = test: Cytotoxicity against human SK-N-AS cells after 3 days by MTT assay; assay type: functional, cell-based; details: 72 h
BT-549 [21] = test: Cytotoxicity against human BT549 cells after 3 days by MTT assay; assay type: functional, cell-based; details: BT-549, 72 h
EL4 = test: Cytotoxicity against mouse EL4 cells after 3 days by MTT assay; assay type: functional, cell-based; details: EL4, 72 h
MDA-MB-231 = test: Cytotoxicity against human MDA-MB-231 cells after 3 days by MTT assay; assay type: functional, cell-based; details: MDA-MB-231, 72 h
[22] = Cytotoxicity against human MES-SA cells after 3 days by MTT assay; assay type: functional, cell-based; details: 72 h

GI50 (A549): > 20000 nM | IC50 (Adenosine kinase): > 5000 nM | GI50 (DU-145 [2]): > 20000 nM | GI50 (HCT-15): > 20000 nM | GI50 (HCT-116 [3]): > 20000 nM | Stability (DU-145 [4]): 0.13 pmol | Stability (DU-145 [5]): 6.23 pmol | Stability (DU-145 [7]): 68.8 pmol | Stability (DU-145 [8]): 32.91 pmol | GI50 (PC-3 [9]): > 20000 nM | Stability (DU-145 [10]): 6.68 pmol | GI50 (NCI-H23): > 20000 nM | Stability (DU-145 [11]): 0.27 pmol | GI50 (BT-549 [12]): > 20000 nM
SMILES: Nc1ncnc2c1c(-c1ccccc1)cn2[C@@H]1O[C@H](CO)[C@@H](O)[C@H]1O
IC50 [1]: > 10000 nM | GI50 (MT4): > 20000 nM | IC50 (CCRF-CEM): > 10000 nM | GI50 [6]: > 20000 nM | IC50 (HL-60): > 10000 nM

GI50 (A549): 34 nM | IC50 (Adenosine kinase): > 5000 nM | GI50 (DU-145 [2]): 330 nM | GI50 (HCT-116 [3]): 15 nM | GI50 (PC-3 [9]): 418 nM | GI50 (NCI-H23): 198 nM | GI50 (BT-549 [12]): 28 nM
SMILES: Nc1ncnc2c1c(-c1ccoc1)cn2[C@@H]1O[C@H](CO)[C@@H](O)[C@H]1O
IC50 (SK-OV-3): > 10000 nM | IC50 [13]: 364 nM | IC50 (SK-MEL-2): > 10000 nM | IC50 [1]: 20 nM | IC50 [14]: 139 nM | GI50 (MT4): 170 nM | IC50 (C6): > 10000 nM | IC50 (CCRF-CEM): 70 nM | IC50 (CT26): 1670 nM | IC50 (K562 [15]): 200 nM | IC50 [16]: > 10000 nM | IC50 (BV-173): 68 nM | IC50 (HPAC): 133 nM | IC50 (K562 [17]): 147 nM | IC50 (HT-29): 394 nM | IC50 (LNCaP): 112 nM | GI50 [6]: 21 nM | IC50 (HeLa): 350 nM | IC50 (PC-3 [18]): > 10000 nM | IC50 (BJ): > 10000 nM | IC50 (HCT-116 [19]): 425 nM | IC50 (MAT-Ly-Lu): 1860 nM | IC50 (L1210): 445 nM | IC50 [20]: > 10000 nM | IC50 (HL-60): 9060 nM | IC50 (MCF7): 9740 nM | IC50 (SK-N-AS): > 10000 nM | IC50 (BT-549 [21]): 452 nM | IC50 (EL4): > 10000 nM | IC50 (MDA-MB-231): 126 nM | IC50 [22]: 1330 nM
